Our source for the T/C and Survivors values is ChEMBL document CHEMBL1122849, “Synthesis and properties of bis(2,2-dimethylaziridinyl)phosphinic amides: a series of new antineoplastic agents” (1985).

The subject of assay [1] is P388. Briefly: Compound was evaluated for the antineoplastic activity against P388 leukemia at an optimal dose of 256 mg/kg administered intraperitoneally. Type of assay: functional, Mus musculus. As to conditions: route intraperitoneal.
In assay [2] the test system is B16. Briefly: Compound was evaluated for the antineoplastic activity on B16 Melanoma cells at the optimal dose of 160 mg/kg through intraperitoneal route on days 1,5,9. Type of assay: functional, Mus musculus.
For assay [3], the system named is B16. Briefly: Compound was evaluated for the antineoplastic activity on B16 Melanoma cells at the optimal dose of 80 mg/kg through intraperitoneal route on days 1,5,9. It counts as functional, Mus musculus.
The subject of assay [4] is B16. Briefly: Compound was evaluated for the antineoplastic activity on B16 Melanoma cells at the optimal dose of 120 mg/kg through intraperitoneal route on days 1,5,9. Type of assay: functional, Mus musculus.
The species named for assay [5] is Mus musculus. The assay is described as follows: Tumor free mice out of 6 surviving to day 30 or beyond was determined. It counts as functional. Put shortly:
(§1)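 Surviving mice were autopsied when the experiment ended. A mouse was scored cured if tumor-free with no visible disease at day 30 (P388, L1210) or day 60 (B16, C26, M109). Groups held 6, 10 or 8 mice.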

In assay [6] the test system is B16. The assay is described as follows: Compound was evaluated for the antineoplastic activity on B16 Melanoma cells at the optimal dose of 100 mg/kg through intraperitoneal route on days 1,5,9. Type of assay: functional, Mus musculus.
Assay [7] concerns Colon 26. The assay is described as follows: Antitumor activity against C26 implants through intraperitoneal route along with the optimal dose of 120 mg/kg through intraperitoneal injection on 5,8 days. Type of assay: functional, Mus musculus.
For assay [8], the system named is Colon 26. The assay is described as follows: Antitumor activity against C26 implants through subcutaneous route along with the optimal dose of 120 mg/kg through intraperitoneal injection on 5,8 days. It counts as functional, Mus musculus.
Assay [9] deals with M109. The assay is described as follows: Antitumor activity against M109 implants through intraperitoneal route along with the optimal dose of 150 mg/kg through intraperitoneal route on 1,4 days. Type of assay: functional, Mus musculus.
The test system of assay [10] is M109. Briefly: Antitumor activity against M109 implants through subcutaneous route along with the optimal dose of 100 mg/kg through intraperitoneal route on 1,4 days. Type of assay: functional, Mus musculus.
In assay [11] the test system is P388. The assay is described as follows: Compound was evaluated for the antineoplastic activity against P388 leukemia at an optimal dose of 80 mg/kg administered intraperitoneally. It counts as functional, Mus musculus. As to conditions: route intraperitoneal.
The test system of assay [12] is Colon 26. Briefly: Antitumor activity against C26 implants through intraperitoneal route along with the optimal dose of 50 mg/kg through intraperitoneal injection on 1,4 days. It counts as functional, Mus musculus.
Assay [13] is filed under the species Mus musculus. The assay is described as follows: Tumor free mice out of 10 surviving to day 60 was determined. Type of assay: functional. The gist of the method: as §1
Assay [14] deals with P388. Briefly: Compound was evaluated for the antineoplastic activity against P388 leukemia at an optimal dose of 64 mg/kg administered intraperitoneally. Type of assay: functional, Mus musculus. As to conditions: route intraperitoneal.
Assay [15] relates to B16. The assay is described as follows: Compound was evaluated for the antineoplastic activity on B16 Melanoma cells at the optimal dose of 60 mg/kg through intraperitoneal route on days 1,5,9. Type of assay: functional, Mus musculus.
Assay [16] concerns B16. Briefly: Compound was evaluated for the antineoplastic activity on B16 Melanoma cells at the optimal dose of 10 mg/kg through intraperitoneal route on days 1,5,9. It counts as functional, Mus musculus.
Assay [17] deals with Colon 26. Briefly: Antitumor activity against C26 implants through intraperitoneal route along with the optimal dose of 80 mg/kg through intraperitoneal injection on 1,4 days. Type of assay: functional, Mus musculus.
The subject of assay [18] is Colon 26. Briefly: Antitumor activity against C26 implants through subcutaneous route along with the optimal dose of 60 mg/kg through intraperitoneal injection on 1,4 days. It counts as functional, Mus musculus.
In assay [19] the test system is L1210. The assay is described as follows: Compound was evaluated for the antineoplastic activity on L1210 leukemia cell line at the optimal dose of 180 mg/kg administered intraperitoneally on day 1 following intraperitoneal implant of 10e 6 L1210 cells, in six mice.9. Type of assay: functional, Mus musculus.
The subject of assay [20] is P388. The assay is described as follows: Compound was evaluated for the antineoplastic activity against P388 leukemia at an optimal dose of 128 mg/kg administered intraperitoneally. As to conditions: route intraperitoneal. It counts as functional, Mus musculus.
For assay [21], the system named is B16. Briefly: (§2) Compound was evaluated for the antineoplastic activity on B16 Melanoma cells at the optimal dose of 40 mg/kg through intraperitoneal route on days 1,5,9. Type of assay: functional, Mus musculus.
The test system of assay [22] is B16. The assay is described as follows: Compound was evaluated for the antineoplastic activity on B16 Melanoma cells at the optimal dose of 50 mg/kg through intraperitoneal route on days 1,5,9. Type of assay: functional, Mus musculus.
The test system of assay [23] is B16. The assay is described as §2. It counts as functional, Mus musculus. The source holds these as a separate data set.
In assay [24] the test system is Colon 26. The assay is described as follows: Antitumor activity against C26 implants through intraperitoneal route along with the optimal dose of 120 mg/kg through intraperitoneal injection on 1,4 days. It counts as functional, Mus musculus.
Assay [25] concerns Colon 26. The assay is described as follows: Antitumor activity against C26 implants through subcutaneous route along with the optimal dose of 50 mg/kg through intraperitoneal injection on 1,4 days. Type of assay: functional, Mus musculus.
In assay [26] the test system is L1210. The assay is described as follows: Compound was evaluated for the antineoplastic activity on L1210 leukemia cell line at the optimal dose of 60 mg/kg administered intraperitoneally on day 1 following intraperitoneal implant of 10e 6 L1210 cells, in six mice. Type of assay: functional, Mus musculus.
In assay [27] the test system is M109. The assay is described as follows: Antitumor activity against M109 implants through subcutaneous route along with the optimal dose of 70 mg/kg through intraperitoneal route on 1,4 days. It counts as functional, Mus musculus.
Assay [28] has as its system M109. The assay is described as follows: Antitumor activity against M109 implants through subcutaneous route along with the optimal dose of 70 mg/kg through intravenously route on 1,4 days. As to conditions: route intravenous. It counts as functional, Mus musculus.
For assay [29], the species on record is Mus musculus. Briefly: Tumor free mice out of 8 surviving to day 60 or beyond was determined. It counts as functional. The gist of the method: as §1
Assay [30] concerns Colon 26. Briefly: Antitumor activity against C26 implants through intraperitoneal route along with the optimal dose of 60 mg/kg through intraperitoneal injection on 1,4 days. It counts as functional, Mus musculus.
Assay [31] concerns Colon 26. The assay is described as follows: Antitumor activity against C26 implants through subcutaneous route along with the optimal dose of 25 mg/kg through intraperitoneal injection on 1,4 days. Type of assay: functional, Mus musculus.
Assay [32] deals with L1210. Briefly: Compound was evaluated for the antineoplastic activity on L1210 leukemia cell line at the optimal dose of 180 mg/kg administered intraperitoneally on day 1 following intraperitoneal implant of 10e 6 L1210 cells, in six mice. Type of assay: functional, Mus musculus.
Assay [33] deals with B16. Briefly: Compound was evaluated for the antineoplastic activity on B16 Melanoma cells at the optimal dose of 18 mg/kg through intraperitoneal route on days 1,5, 9. It counts as functional, Mus musculus.
For assay [34], the system named is B16. Briefly: Compound was evaluated for the antineoplastic activity on B16 Melanoma cells at the optimal dose of 24 mg/kg through intraperitoneal route on days 1,5,9. Type of assay: functional, Mus musculus.
In assay [35] the test system is B16. Briefly: Compound was evaluated for the antineoplastic activity on B16 Melanoma cells at the optimal dose of 36 mg/kg through intraperitoneal route on days 1,5, 9. Type of assay: functional, Mus musculus.
For assay [36], the system named is P388. Briefly: Compound was evaluated for the antineoplastic activity against P388 leukemia at an optimal dose of 100 mg/kg administered intraperitoneally. It counts as functional, Mus musculus. As to conditions: route intraperitoneal.

Several values for one entry are separate records, joined by “and”; a condition that tells them apart may be missing. Identical values can stand only once.

For `CC1(C)CN1P(=O)(N1CCCCC1)N1CC1(C)C` (stereo not drawn), the T/C in assay [1] is 218%; in assay [2], 132%.

Turning to `CCCNP(=O)(N1CC1(C)C)N1CC1(C)C` (stereo not drawn), the T/C in assay [3] is reported as 162%; in assay [4], 144%; in assay [1] it was 363%. In [5], this compound returned a Survivors of 2.

In the case of `CCOP(=O)(N1CC1(C)C)N1CC1(C)C` (stereo not drawn), the T/C was 188% and 119% in assay [6]; 144% in assay [7]; 130% in assay [8]; 146% in assay [9]; 104% in assay [10]; 272% in assay [11]. Also, the Survivors in assay [5] was found to be 2.

As for `CCNP(=O)(N1CC1(C)C)N1CC1(C)C` (stereo not drawn), the T/C in [4] came to 148%; in assay [1], 288%.

With `CCCCNP(=O)(N1CC1(C)C)N1CC1(C)C` (stereo not drawn), the T/C is given as 157% in assay [4] and 238% in assay [1].

Consider `CN(C)CCCNP(=O)(N1CC1(C)C)N1CC1(C)C` (stereo not drawn), for which the T/C in assay [3] (80 mg/kg) is 210% and 172%; in assay [12], 170%; in [14], 231%. The compound also had a Survivors in assay [13] of 2.

As for `CC1(C)CN1P(=O)(N1CCOCC1)N1CC1(C)C` (stereo not drawn), the T/C in [1] is on record as 247%; in [2], 160%.

In turn, `CC1(C)CN1P(=O)(NC1CCCCC1)N1CC1(C)C` (stereo not drawn) registered a T/C in assay [1] of 106%.

Regarding `CN(C)P(=O)(N1CC1(C)C)N1CC1(C)C` (stereo not drawn), the T/C was found to be 118% in [15]; 108% in assay [16]; 153% in assay [4]; 127% in assay [17]; 125% in assay [18]; 207% in assay [19]. Further, in [20], the T/C is recorded as 272%.

Regarding `CN1CCN(P(=O)(N2CC2(C)C)N2CC2(C)C)CC1` (stereo not drawn), the T/C is listed as 170% in assay [3] and 224% in assay [20].

As to `COCCCNP(=O)(N1CC1(C)C)N1CC1(C)C` (stereo not drawn), the T/C in assay [3] is reported as 160%; in assay [1] it was 225%. Besides, the Survivors in [5] is recorded as 1.

Consider `CC1(C)CN1P(N)(=O)N1CC1(C)C` (stereo not drawn), for which the T/C in assay [3] was 210%; in assay [21], 110%; in [22], 123%; in assay [23], 214%; in assay [6] it was 310% and 181%; in assay [4] (120 mg/kg) it was 191% and 180%. Besides, the T/C turned out to be 190% in [24]; 221% in assay [17]; 127% in assay [25]; 164% in assay [26]; 157% in assay [9]; 99% in assay [27]. The figures for the T/C in assay [28] and in assay [1] were 104% and 206%, respectively. In addition, the Survivors in [13] was 3 and 2; in assay [29], 3 and 2.

As for `CNP(=O)(N1CC1(C)C)N1CC1(C)C` (stereo not drawn), the T/C was found to be 120% in assay [15]; 126% in [16]; 153% in assay [4]; 166% in assay [30]; 151% in assay [31]; 207% in assay [32]. This compound had a T/C in assay [20] of 239%. The same compound registered a Survivors in [5] of 1.

On to `O=C(O)CCCc1ccc(N(CCCl)CCCl)cc1` [CHLORAMBUCIL], for which the T/C worked out at 132% in assay [33], 121% in [34] and 125% in [35].

With `O=P1(N(CCCl)CCCl)NCCCO1` (stereo not drawn) [CYCLOPHOSPHAMIDE ANHYDROUS], the T/C is 143% and 205% in assay [6]; 180% in [4]. Further, the Survivors in [29] is recorded as 1.

In the case of `CCOC(=O)NP(=O)(N1CC1(C)C)N1CC1(C)C` (stereo not drawn) [METUREDEPA], the T/C in [36] turned out to be 244%.

`CC1(C)CN1P(=O)(Nc1ccccc1)N1CC1(C)C` (stereo not drawn) [PHOSPHINIC ANILIDE DERIVATE]: the T/C in assay [1] stood at 169%.

As usually defined, the T/C is the result in the treated group divided by that in the control group, in per cent.
